ZTA counter: counter-screen for EBNA-1 inhibitors: inhibitors of Epstein-Barr virus ZTA | ZTA-DNA binding, fluorescence polarization | AID 2234 | hit rate 0.15% among 320,000 | inhibition, % at 11 µM | P03206; in the data active = inhibition above about 33%
Target sequence (P03206 whole entry, looked up): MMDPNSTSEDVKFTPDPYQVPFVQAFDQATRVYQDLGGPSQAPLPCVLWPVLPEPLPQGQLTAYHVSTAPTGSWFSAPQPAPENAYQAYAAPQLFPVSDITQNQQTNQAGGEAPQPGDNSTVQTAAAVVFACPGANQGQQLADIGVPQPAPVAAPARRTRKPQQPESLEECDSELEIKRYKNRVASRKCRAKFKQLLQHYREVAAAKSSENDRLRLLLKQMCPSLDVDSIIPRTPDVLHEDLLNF
EBNA-1 inhibitor: blocks EBNA-1 binding to DNA | EBNA-1 DNA binding, fluorescence polarization | inhibition, % at 14.8 µM | hit rate 0.34% among 300,000; in the data active = inhibition above about 28%
HCV NS3 hel inh: inhibitors of Hepatitis C virus NS3 helicase. NS3 helicase DNA unwinding, Cy5 molecular beacon fluorescence. inhibition, % at 10.9 µM. hit rate 0.56% among 290,000. AID 1800;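 active = inhibition above the mean of all tested compounds plus 3 SD, set per campaign, cut at about 35% in these data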
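test system = hepatitis C virus NS3 helicase domain fragment enzyme | reagent = annealed dual-labelled DNA beacon duplex, ATP-started | times = 1 h at 25 °C | detection = Cy5 fluorescence, 0 and 60 min reads | read-out basis = percent inhibition from t60/t0 fluorescence ratio | control set = DMSO and thioflavine S | replication = one well per compound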
core dimer inh: blocks dimerization of HCV core protein. inhibition, % at 5 µM. AID 1899. hit rate 0.33% among 300,000. TR-FRET GST/Flag-core106 dimerization, 1536-well;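 active = inhibition above the mean of all tested compounds plus 3 SD, set per screening campaign, cut at about 45% in these data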
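Assay system: GST-tagged and Flag-tagged HCV core protein residues 1-106 / Times: compound-protein-antibody incubation 4 h at 22.5 °C / Signal: time-resolved FRET, ex 340 nm, em 617 and 671 nm / Evaluation: % inhibition based on acceptor/donor emission ratio / Benchmarks: wells lacking GST-core106 and wells with excess unlabelled core106 / Repeats: singlicate, one well per compound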
NS3 helicase cf: HCV NS3 helicase inhibition, confirmation assay; shares compounds with HCV NS3 hel inh; NS3 helicase DNA unwinding, Cy5 molecular beacon fluorescence; inhibition, % at 10.9 µM; hit rate 31% among 1,600; AID 1943;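 active = inhibition above the mean of all tested compounds plus 3 SD, cutoff set per campaign, cut at about 36% in these data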
FID counter trip: counter-screen for HCV NS3 helicase inhibitors: DNA intercalator displacement | shares compounds with HCV NS3 hel inh | DNA fluorescent intercalator displacement, fluorescence | inhibition, % at 7.9 µM | hit rate 4% among 1,600 | AID 1945; in the data active = inhibition above about 37%;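 note: higher means more displacement of ethidium bromide from the DNA hairpin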
EBNA-1 confirm: EBNA-1 (EBV) inhibition, confirmation | hit rate 35% among 830 | Recombinant EBNA-1 DBD, Cy5-DNA fluorescence polarization | inhibition, % at 14.8 µM | shares compounds with EBNA-1 inhibitor | AID 2292;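 active = mean inhibition across replicates above a set limit taken from the earlier primary screen, cut at about 28% in these data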
ZTA counter trip: blocks Epstein-Barr virus ZTA in triplicate, EBNA-1 counter-screen; inhibition, % at 11.1 µM; AID 2328; shares compounds with EBNA-1 inhibitor; Zta-ZRE DNA binding, Cy5 fluorescence polarization; 830 tested, under 10 active;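 active = mean inhibition over triplicates above a set limit taken from the primary EBNA-1 screen, cut at about 37% in these data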;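 note: purified full length Zta protein with Cy5 labeled ZRE DNA probe; inhibitors lower polarization by freeing the labeled DNA probe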
Zta DNA confirm: EBV ZTA DNA binding inhibition, confirmation | Zta-ZRE DNA binding, fluorescence polarization | inhibition, % at 11.1 µM | hit rate 30% among 320 | shares compounds with ZTA counter;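 active = mean inhibition across triplicate runs above the hit threshold derived for the original primary screen, cut at about 33% in these data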
EBNA-1 counter: blocks EBNA-1 DNA binding in ZTA counter-screen; shares compounds with ZTA counter; fluorescence polarization; inhibition, % at 14.8 µM; 320 tested, under 10 active; call rule not given here
Of the large screens only hits and unclear results are named; the others gave an inactive call (follow-up assays come after a bar, where shown). Only some compounds are listed: those with a hit (about 1.2% of all), similar ones and a draw of the others.

Cn1c(=O)c(C(=O)COC(=O)c2cc(-c3ccco3)nc3ccccc23)c(N)n(Cc2ccccc2)c1=O	none
CN(C)S(=O)(=O)c1cc(NC2CC(=O)N(c3ccc(F)cc3)C2=O)ccc1Cl (stereo not drawn)	none
CN(C)c1cccc2c(S(=O)(=O)N3CCOCC3)cccc12	none
CC1(c2ccc([N+](=O)[O-])cc2)Nc2ccccc2S1 (stereo not drawn)	none
COc1cccc(CNC(=O)c2cc3oc4ccccc4c3n2C)c1OC	EBNA-1 inhibitor 31.6 | EBNA-1 confirm inactive | ZTA counter trip inactive
CCc1nn(-c2ccccc2)c(=S)c2ccccc12	EBNA-1 inhibitor 35 | EBNA-1 confirm inactive | ZTA counter trip inactive
COc1ccc(CC(=O)O/N=C(\N)Cc2ccc([N+](=O)[O-])cc2)cc1	none
COc1cccc(NS(=O)(=O)c2ccc3c(c2)C2C=CCC2C(c2ccc(C(=O)O)cc2)N3)c1 (stereo not drawn)	ZTA counter 38, HCV NS3 hel inh 43 | NS3 helicase cf 52 | FID counter trip 42 | Zta DNA confirm inactive | EBNA-1 counter inactive
COc1ccc2oc(C(=O)Nc3nccs3)c(C)c2c1	EBNA-1 inhibitor 29.2 (no result: HCV NS3 hel inh) | EBNA-1 confirm 54.8 | ZTA counter trip inactive
O=C(O)c1ccc(N2C(=O)CC(SC(=NCc3ccc4c(c3)OCO4)Nc3ccccc3)C2=O)cc1 (stereo not drawn)	none
O=C(O)c1ccc2c(c1)C(=O)/C(=C\c1ccco1)C2=O	ZTA counter 62, HCV NS3 hel inh 62 | NS3 helicase cf inactive | FID counter trip inactive | Zta DNA confirm 63 | EBNA-1 counter inactive
O=C1c2ccccc2-c2onc3ccc(NCc4ccco4)c1c23	ZTA counter 83, HCV NS3 hel inh 41 | NS3 helicase cf inactive | FID counter trip inactive | Zta DNA confirm 46 | EBNA-1 counter inactive
O=C(CSc1nnc(-c2ccc(Br)cc2)o1)Nc1cccc(C(=O)O)c1	none
Cc1ccc(NC(=O)CN(C)C(=O)c2cccc(S(=O)(=O)N3CCc4ccccc43)c2)cc1	none (no result: EBNA-1 inhibitor, HCV NS3 hel inh, core dimer inh)
CCOC(=O)Cc1csc(NC(=O)CSc2nc3sc(C(=O)O)c(C)c3c(=O)[nH]2)n1	none
CC1=NN(c2cccc(C(=O)O)c2)C(=O)/C1=C\C=C\c1ccco1	ZTA counter 70, HCV NS3 hel inh 42 | NS3 helicase cf 76 | FID counter trip inactive | Zta DNA confirm 67 | EBNA-1 counter inactive
O=C(COc1ncnc2scc(-c3ccc(F)cc3)c12)NCc1ccco1	none
CS(=O)(=O)c1nsc2nc(=O)c(/C=C3\C=Nc4ccccc43)c(N)n12	none
CNc1ccc(C(=O)OCC(=O)NCc2ccc3c(c2)OCO3)cc1[N+](=O)[O-]	none (no result: EBNA-1 inhibitor, HCV NS3 hel inh, core dimer inh)
CCCOc1ccc(Cl)cc1/C=C1/C(=O)ON=C1C	none
O=C(Cn1c(O)c(/C=C2\C=Nc3ccc(Br)cc32)sc1=O)N1CCCC1	EBNA-1 inhibitor 29.1 | EBNA-1 confirm inactive | ZTA counter trip inactive
O=C(NC(Cc1ccccc1)C(=O)O)/C(=C/c1ccco1)NC(=O)c1cccc(Br)c1 (stereo not drawn)	none
CC(=O)Nc1ccc(NC(=O)CSc2ccc(-c3cccs3)nn2)cc1	EBNA-1 inhibitor 41.4 | EBNA-1 confirm 37.6 | ZTA counter trip inactive
O=C1NC(=S)S/C1=C/c1ccc(OC(=O)c2ccco2)cc1	none
COc1ccc(NC(=O)n2ncc3c(C)cccc32)cc1	none
Cc1ccc(C(=O)Nc2nc3ccc(S(C)(=O)=O)cc3s2)cc1C	EBNA-1 inhibitor 143.9 | EBNA-1 confirm 96.8 | ZTA counter trip inactive
CCN(/N=C/c1ccc(Cl)cc1)c1cc(=O)n(C)c(=O)[nH]1	EBNA-1 inhibitor 37 | EBNA-1 confirm inactive | ZTA counter trip inactive
COc1ccc(C(=O)N(C)CCCC2CCCC2)cc1OC1CCN(C(C)=O)CC1	none
Cc1ccc2nc(-c3cccnc3SCC(=O)N3c4ccccc4CC3C)[nH]c2c1 (stereo not drawn)	EBNA-1 inhibitor 28.4 | EBNA-1 confirm 29.9 | ZTA counter trip inactive
C(=N\Nc1nc(N2CCCC2)nc(N2CCCC2)n1)/c1ccccc1OCc1ccccc1	EBNA-1 inhibitor 38.2 | EBNA-1 confirm inactive | ZTA counter trip inactive
Cc1ccc(OCCC(=O)OCC(=O)NC(=O)c2ccccc2)cc1	none (no result: HCV NS3 hel inh)
O=C(CSc1nnc(-c2ccc(Br)cc2)o1)Nc1cccc2ccccc12	EBNA-1 inhibitor 40.2 | EBNA-1 confirm 51.5 | ZTA counter trip inactive
COc1cc(OCc2ccccc2)c(C(=O)/C=C/c2ccc3c(c2)OCO3)c(OC)c1OC	none (no result: HCV NS3 hel inh)
CCOC(=O)N1CCc2c(sc(NC(=O)C3COc4ccccc4O3)c2C(N)=O)C1 (stereo not drawn)	EBNA-1 inhibitor 29.4 | EBNA-1 confirm 56.2 | ZTA counter trip inactive
CCC(=O)Nc1cccc(-c2nc3ccc(C)cc3o2)c1	none
O=C(Nc1cccc(C(F)(F)F)c1)c1cc[n+]([O-])cc1	none
CCC(NC(=O)CCc1ccccc1)c1ccccc1 (stereo not drawn)	none
Cc1cc(C)c2cc(C#N)c(SCC(=O)Nc3ccc4c(c3)OCO4)nc2c1	EBNA-1 inhibitor 32.1 | EBNA-1 confirm 49.5 | ZTA counter trip inactive
COc1cc(NC(=O)CN2C(=O)NC(CC(C)C)C2=O)cc(OC)c1OC (stereo not drawn)	none (no result: EBNA-1 inhibitor, HCV NS3 hel inh, core dimer inh)
O=C(CCNC(=O)C1CCN(S(=O)(=O)c2ccccc2)CC1)NCc1ccc(Cl)c(Cl)c1	none
CC1(C)O[C@@H]2[C@H](O1)[C@@H](COS(=O)(=O)O)O[C@H]2n1c(=S)[nH]c2c(=O)[nH]c(N)nc21	none (no result: EBNA-1 inhibitor, HCV NS3 hel inh, core dimer inh)
O=C(COC(=O)c1ccccc1)NCc1ccco1	none
O=C1CC(SC(=NCc2ccc3c(c2)OCO3)Nc2ccccc2)C(=O)N1c1ccccc1 (stereo not drawn)	EBNA-1 inhibitor 44 | EBNA-1 confirm inactive | ZTA counter trip inactive
COc1ccc(-n2c(C)cc(/C=C3\SC(=S)NC3=O)c2C)cc1	none
